The nature of data set [1]: Metabolic stability in human liver microsome assessed as half life at 5 uM in presence of NADPH incubated up to 60 mins by HPLC analysis. It is filed as ADME. The settings on record: microsomes, 1 h.
Data set [2] has as its system NIH3T3. Nature of the data set: Cytotoxicity in mouse NIH3T3 cells assessed as reduction in cell viability at 75 uM incubated for 24 hrs by neutral red uptake method based UV/visible spectrophotometer analysis. It is filed as toxicity. The settings on record: nih3t3, 24 h. In short, it runs like this:
(§1)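 NIH3T3 fibroblasts grown in DMEM with 10% FCS, L-glutamine/pen-strep and non-essential amino acids at 37 °C, 5% CO2. Monolayers exposed 24 h to compound diluted from a DMSO stock into medium. Neutral Red medium then added for 3 h at 37 °C. Dye extracted with acetic acid/ethanol desorb solution and absorbance read at 540 nm. Student's t-test, p<0.05.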

For data set [3], the system named is Heart. Kind of data set: Cardiotoxicity in Langendorff-perfused Sprague-Dawley rat heart assessed as effect on RR time at 0.01 uM by ECG analysis (reference value: 257.2 +/-8.1 milliseconds). The class given is toxicity, tissue-based.
Data set [4] concerns Heart. Kind of data set: Cardiotoxicity in Langendorff-perfused Sprague-Dawley rat heart assessed as effect on HR at 0.1 uM by ECG analysis (reference value: 235.7 +/-8.3 bpm). The class given is toxicity, tissue-based.
Data set [5] relates to Heart. Nature of the data set: Cardiotoxicity in Langendorff-perfused Sprague-Dawley rat heart assessed as effect on PQ interval time at 10 uM by ECG analysis (reference value: 43.6 +/-2.5 milliseconds). The class given is toxicity, tissue-based.
Data set [6] concerns Heart. Kind of data set: Cardiotoxicity in Langendorff-perfused Sprague-Dawley rat heart assessed as effect on RR time at 1 uM by ECG analysis (reference value: 257.2 +/-8.1 milliseconds). It is filed as toxicity, tissue-based.
The test system of data set [7] is Heart. Nature of the data set: Cardiotoxicity in Langendorff-perfused Sprague-Dawley rat heart assessed as effect on RR time at 0.1 uM by ECG analysis (reference value: 257.2 +/-8.1 milliseconds). The class given is toxicity, tissue-based.
Data set [8] deals with Heart. Kind of data set: Cardiotoxicity in Langendorff-perfused Sprague-Dawley rat heart assessed as effect on PQ interval time at 1 uM by ECG analysis (reference value: 43.6 +/-2.5 milliseconds). It is filed as toxicity, tissue-based.
Data set [9] deals with Heart. Nature of the data set: Cardiotoxicity in Langendorff-perfused Sprague-Dawley rat heart assessed as effect on QT interval time at 0.1 uM by ECG analysis (reference value: 76.2 +/-2.9 milliseconds). It is filed as toxicity, tissue-based.
The subject of data set [10] is Heart. Kind of data set: Cardiotoxicity in Langendorff-perfused Sprague-Dawley rat heart assessed as effect on RR time at 10 uM by ECG analysis (reference value: 257.2 +/-8.1 milliseconds). The class given is toxicity, tissue-based.
Data set [11] deals with Heart. Nature of the data set: Cardiotoxicity in Langendorff-perfused Sprague-Dawley rat heart assessed as effect on HR at 1 uM by ECG analysis (reference value: 235.7 +/-8.3 bpm). It is filed as toxicity, tissue-based.
Data set [12] is filed under the species Homo sapiens. Nature of the data set: Antifibrotic activity in TGF-beta1-induced human Lung parenchyma assessed as inhibition of collagen 3 mRNA expression at 4.1 uM incubated upto 7 days by qRT-PCR analysis. It is filed as functional. The settings on record: time <= 7.0 day. In short, it runs like this:
(§2)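 Human lung parenchyma pieces (2 mm³) cultured in DMEM with TGF-β1 (10 ng/mL) plus compound at 0.41 or 4.1 μM or vehicle (0.1% DMSO). Tissue collected on day 7, homogenized, total RNA purified, then qRT-PCR for HDAC6, collagen I, collagen III, αSMA and fibronectin. Relative expression by the 2^-Ct method; n=3, paired t test.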

Data set [13] deals with Heart. Nature of the data set: Cardiotoxicity in Langendorff-perfused Sprague-Dawley rat heart assessed as effect on QRS interval time at 0.1 uM by ECG analysis (reference value: 15.2 +/-0.2 milliseconds). The class given is toxicity, tissue-based.
Data set [14] deals with Heart. Kind of data set: Cardiotoxicity in Langendorff-perfused Sprague-Dawley rat heart assessed as effect on QTc interval time at 10 uM by ECG analysis (reference value: 150.5 +/-5.5 milliseconds). It is filed as toxicity, tissue-based.
The species named for data set [15] is Homo sapiens. Nature of the data set: Antifibrotic activity in TGF-beta1-induced human Lung parenchyma assessed as inhibition of alpha-SMA mRNA expression at 4.1 uM incubated upto 7 days by qRT-PCR analysis. Conditions: time <= 7.0 day. It is filed as functional. In short, it runs like this: as §2
Data set [16] relates to Heart. Kind of data set: Cardiotoxicity in Langendorff-perfused Sprague-Dawley rat heart assessed as effect on QRS interval time at 1 uM by ECG analysis (reference value: 15.2 +/-0.2 milliseconds). The class given is toxicity, tissue-based.
Data set [17] is described as follows: Mutagenecity in Salmonella typhimurium TA98 in presence of S9 fraction at 1 to 75 uM incubated for 90 mins by Ames test. The class given is toxicity, subcellular. The settings on record: salmonella enterica subsp. enterica serovar typhimurium, s9, 1.5 h, dose 1-75 µM.
The test system of data set [18] is NIH3T3. Kind of data set: Cytotoxicity in mouse NIH3T3 cells assessed as reduction in cell viability at 50 uM incubated for 24 hrs by neutral red uptake method based UV/visible spectrophotometer analysis. The class given is toxicity. Conditions: nih3t3, 24 h. In short, it runs like this:
(§3)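 NIH3T3 mouse fibroblasts grown in DMEM with 10% FCS, L-glutamine/pen-strep and non-essential amino acids (37 °C, 5% CO2). Exposed 24 h to compound diluted from a DMSO stock into medium. Viability measured by Neutral Red uptake: 3 h in NR medium, then acetic acid/ethanol desorb, absorbance at 540 nm. Student's t-test, p<0.05.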

Data set [19] is filed under the species Homo sapiens. Kind of data set: Antifibrotic activity in TGF-beta1-induced human Lung parenchyma assessed as inhibition of HDAC6 mRNA expression at 4.1 uM incubated upto 7 days by qRT-PCR analysis. It is filed as functional. Conditions: time <= 7.0 day. In short, it runs like this: as §2
The species named for data set [20] is Homo sapiens. Kind of data set: Antifibrotic activity in TGF-beta1-induced human Lung parenchyma assessed as inhibition of collagen 1 mRNA expression at 4.1 uM incubated upto 7 days by qRT-PCR analysis. The class given is functional. Conditions: time <= 7.0 day. In short, it runs like this:
as §2

A short description of data set [21]: Toxicity in zebra fish embryo assessed as visual capacity changes at 1 to 100 uM […] by optokinetic reflex assay. Set-up: species or system Danio rerio. Conditions: zebrafish, dose 1-100 µM. In short, it runs like this: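 Wildtype Tübingen larvae at 28.5 °C were exposed from 3 days old for 2 days to 1–100 µM (1, 10, 25, 50, 100) in embryo medium, against 0.1% DMSO vehicle. 8 larvae per group. Visual function was then tested by optokinetic reflex at 2 days post-treatment, on 5-day-old larvae.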

The subject of data set [22] is NIH3T3. Nature of the data set: Cytotoxicity in mouse NIH3T3 cells assessed as reduction in cell viability at 15 uM incubated for 24 hrs by neutral red uptake method based UV/visible spectrophotometer analysis. The class given is toxicity. Conditions: nih3t3, 24 h. The procedure, abridged:
as §3

The subject of data set [23] is Heart. Kind of data set: Cardiotoxicity in Langendorff-perfused Sprague-Dawley rat heart assessed as effect on QRS interval time at 0.01 uM by ECG analysis (reference value: 15.2 +/-0.2 milliseconds). It is filed as toxicity, tissue-based.
Data set [24] is filed under the species Homo sapiens. Nature of the data set: Antifibrotic activity in TGF-beta1-induced human Lung parenchyma assessed as inhibition of fibronectin mRNA expression at 4.1 uM incubated upto 7 days by qRT-PCR analysis. The class given is functional. Conditions: time <= 7.0 day. In short, it runs like this:
as §2

Data set [25] concerns NIH3T3. Kind of data set: Cytotoxicity in mouse NIH3T3 cells assessed as reduction in cell viability at 5 uM incubated for 24 hrs by neutral red uptake method based UV/visible spectrophotometer analysis. The class given is toxicity. The settings on record: nih3t3, 24 h. The procedure, abridged: as §1
Data set [26] concerns Heart. Nature of the data set: Cardiotoxicity in Langendorff-perfused Sprague-Dawley rat heart assessed as effect on QTc interval time at 1 uM by ECG analysis (reference value: 150.5 +/-5.5 milliseconds). The class given is toxicity, tissue-based.
The test system of data set [27] is Heart. Nature of the data set: Cardiotoxicity in Langendorff-perfused Sprague-Dawley rat heart assessed as effect on QT interval time at 1 uM by ECG analysis (reference value: 76.2 +/-2.9 milliseconds). The class given is toxicity, tissue-based.
Data set [28] has as its system Heart. Nature of the data set: Cardiotoxicity in Langendorff-perfused Sprague-Dawley rat heart assessed as effect on PQ interval time at 0.01 uM by ECG analysis (reference value: 43.6 +/-2.5 milliseconds). It is filed as toxicity, tissue-based.

SMILES strings stand for the structures. Activity calls are given as the source filed them. The rule behind the calls is not given here.

As to `CN1CCC2(CC1)c1ccccc1N(Cc1ccc(C(=O)NO)cc1)C2c1ccccc1F` (racemic), in data set [1], the t1/2 stood at 51.68 min.
Consider `CC1(C)c2ccccc2N(Cc2ccc(C(=O)NO)cc2)C1c1cccnc1` (racemic), for which the Activity with NIH3T3 [2] was 53%; in the data set with Heart [4], 238.1 bpm; with Heart [11], 235.4 bpm; in data set [17] it was “Non-Toxic”; in the data set on NIH3T3 [18], 71%; in data set [21], “Non-Toxic”. Besides, the Activity with NIH3T3 [22] is 94%; with NIH3T3 [25] it was 98%. The Time in the data set on Heart [3] worked out at 255.9 ms; with Heart [5], 50.4 ms; in the data set on Heart [6], 257.7 ms; in the data set on Heart [7] it was 253.7 ms; in the data set with Heart [8], 44.5 ms; with Heart [9], 78 ms. Besides, the Time was 294.1 ms in the data set with Heart [10]; 15.4 ms with Heart [13]; 145.3 ms with Heart [14]; 15.8 ms in the data set on Heart [16]; 15.6 ms in the data set on Heart [23]; 150.8 ms in the data set with Heart [26]. In addition, the Time with Heart [27] was 76.4 ms; with Heart [28], 44.1 ms. Also, the outcome in the data set filed under Homo sapiens [12], in the data set filed under Homo sapiens [15], in the data set listed under Homo sapiens [19], in the data set filed under Homo sapiens [20] and in the data set listed under Homo sapiens [24] was Active.

For the origin of these results see ChEMBL document CHEMBL5226322, “Harnessing the Role of HDAC6 in Idiopathic Pulmonary Fibrosis: Design, Synthesis, Structural Analysis, and Biological Evaluation of Potent Inhibitors” (J Med Chem, 2021).
